Results reported in ChEMBL document CHEMBL1138302, “Diaryl dihydropyrazole-3-carboxamides with significant in vivo antiobesity activity related to CB1 receptor antagonism: synthesis, biological evaluation, and molecular modeling in the homology model” (J Med Chem, 2007).
The source made the active and inactive calls. The rule behind the calls is not given here.

What was measured:
Rattus norvegicus [1] = assay: Inhibition of sucrose intake in Zucker fa/fa rat at 10 mg/kg, po after 4 hrs; type: functional; conditions: for inhibition in vivo at 10 mg/kg: Rattus norvegicus, Zucker, po, 4 h
Method in brief: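 Female Zucker fa/fa rats (10-12 weeks, 300-350 g) trained six consecutive days on 5% sucrose with food and water withdrawn; day 7 randomized (n=6), dosed orally 10 mg/kg in 0.5% carboxymethylcellulose (2 mL/kg), exposed to sucrose 1 h later for 4 h. Consumption measured; % inhibition vs vehicle control; one-way ANOVA with Dunnett's test.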

Rattus norvegicus [2] = assay: Inhibition of body weight gain in Zucker fa/fa rat at 10 mg/kg, po; type: functional, organism-based; design: dose 10 mg/kg
Method in brief: (§1)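 Individually housed female obese Zucker fa/fa rats, groups of six, dosed orally daily 1 h before dark phase for 60 days; body weight recorded daily. Day 61 morning retro-orbital blood drawn and serum triglyceride measured by colorimetric kit. One-way ANOVA with Dunnett's test versus control.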

Rattus norvegicus [3] = assay: Reduction in serum triglyceride level in Zucker fa/fa rat at 10 mg/kg, po after 60 days; type: functional, organism-based; design: dose 10 mg/kg; method in brief: as §1
[4] = Tmax in fasted Zucker fa/fa rat at 30 mg/kg, po; type: ADME, organism-based; design: dose 30 mg/kg, route oral; conditions: in vivo
Method in brief: (§2)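 Overnight-fasted female obese Zucker fa/fa rats (n=6), single 30 mg/kg oral dose as suspension in 0.5% carboxymethylcellulose sodium in water. Retro-orbital serial bleeds at 10, 20, 40 min and 1, 2, 4, 6, 8, 24, 48 h; plasma extracted liquid-liquid and quantified by LC-MS against spiked-matrix calibration with internal standard. Noncompartmental parameters computed.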

[5] = Cmax in fasted Zucker fa/fa rat at 30 mg/kg, po; type: ADME, organism-based; design: dose 30 mg/kg, route oral; conditions: in vivo; method in brief: as §2
[6] = Half life in fasted Zucker fa/fa rat at 30 mg/kg, po; type: ADME, organism-based; design: dose 30 mg/kg, route oral; conditions: in vivo; method in brief: as §2
[7] = AUC (0 to infinity) in fasted Zucker fa/fa rat at 30 mg/kg, po; type: ADME, organism-based; design: time infinity, dose 30 mg/kg, route oral; conditions: plasma; method in brief: as §2
[8] = Drug concentration in fasted Zucker fa/fa rat brain at 30 mg/kg, po after 3 hrs; type: ADME, organism-based; design: dose 30 mg/kg, route oral; conditions: read-out: Drug uptake
Method in brief: (§3)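 Female obese Zucker fa/fa rats (n=6), fasted, single oral 30 mg/kg in 0.5% carboxymethylcellulose; blood, brain and white adipose tissue taken at 3 h. Tissues saline-washed and homogenized in Tris buffer pH 7.4; plasma and homogenates liquid-liquid extracted and assayed by LC-MS (cyano column, ammonium acetate/TFA–acetonitrile 30:70). Values mean ± SEM.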

[9] = Drug concentration in fasted Zucker fa/fa rat white adipose tissue at 30 mg/kg, po after 3 hrs; type: ADME, organism-based; design: dose 30 mg/kg, route oral; conditions: read-out: Drug uptake; method in brief: as §3
[10] = Drug concentration in fasted Zucker fa/fa rat plasma at 30 mg/kg, po after 3 hrs; type: ADME, organism-based; design: dose 30 mg/kg, route oral; method in brief: as §3

Row | SMILES | inhibition in vivo at 10 mg/kg (Rattus norvegicus [1]) [%] | also measured
1 | O=C(NN1CCOCC1)C1=NN(c2ccccc2)C(c2ccccc2)C1 (stereo not given) | 11.9 | 
2 | O=C(NN1CCOCC1)C1=NN(c2ccc(Cl)cc2Cl)C(c2ccc(Cl)cc2)C1.O=S(=O)(O)c1ccccc1 (single isomer, unassigned; 33) |  | Inhibition (Rattus norvegicus [1]): 17.1%
3 | O=C(NN1CCCC1)C1=NN(c2ccc(Cl)cc2Cl)C(c2ccc(Cl)cc2)C1 (stereo not given) | 2.5 | 
4 | O=C(NN1CCOCC1)C1=NN(c2ccc(Cl)cc2Cl)C(c2ccco2)C1 (stereo not given) | 15.1 | 
5 | CCCCOc1ccc(C2CC(C(=O)NN3CCOCC3)=NN2c2ccc(Cl)cc2Cl)cc1 (stereo not given) | 18.1 | 
6 | COc1ccc(C2CC(C(=O)NN3CCOCC3)=NN2c2ccc(Cl)cc2Cl)cc1 (stereo not given) | 9.4 | 
7 | O=C(NN1CCOCC1)C1=NN(c2ccc(Cl)cc2Cl)C(c2ccc(Cl)cc2)C1.O=C(O)C(=O)O (stereo not given) |  | Inhibition (Rattus norvegicus [1]): 20.4%
8 | O=C(NN1CCOCC1)C1=NN(c2ccc(Cl)cc2Cl)C(c2ccc(Br)cc2)C1 (stereo not given) | 24.2 | 
9 | CCCCCc1ccc(C2CC(C(=O)NN3CCOCC3)=NN2c2ccc(Cl)cc2Cl)cc1 (stereo not given) | 13.1 | 
10 | Cc1c(C(=O)NN2CCCCC2)nn(-c2ccc(Cl)cc2Cl)c1-c1ccc(Cl)cc1 [RIMONABANT] | 36.7 | Activity (Rattus norvegicus [2]): Active; Activity (Rattus norvegicus [3]): Active; Tmax [4]: 2.6 h; Cmax [5]: 1920 ng/mL; half-life [6]: 26.6 h; AUC(0-inf) [7]: 41200 ng·h/mL; concentration at 3 h [8]: 450 ng/g; concentration at 3 h [9]: 4250 ng/g; concentration at 3 h [10]: 400 ng/mL
11 | O=C(NN1CCOCC1)C1=NN(c2ccc(Cl)cc2)C(c2ccccc2)C1 (stereo not given) | 5.6 | 
12 | Cc1ccc(C2CC(C(=O)NN3CCOCC3)=NN2c2ccc(Cl)cc2Cl)s1 (stereo not given) | 9.3 | 
13 | O=C(NN1CCCCC1)C1=NN(c2ccc(Cl)cc2Cl)C(c2ccc(Cl)cc2)C1 (stereo not given) | 23.6 | 
14 | O=C(NN1CCOCC1)C1=NN(c2ccccc2)C(c2ccc(Cl)cc2)C1 (stereo not given) | 0.5 | 
15 | O=C(NN1CCOCC1)C1=NN(c2ccc(Cl)cc2Cl)C(c2ccccc2)C1 (stereo not given) | 31.9 | 
16 | CS(=O)(=O)O.O=C(NN1CCOCC1)C1=NN(c2ccc(Cl)cc2Cl)C(c2ccc(Cl)cc2)C1 (stereo not given) |  | Inhibition (Rattus norvegicus [1]): 19.2%
